Sampled rows, rich in hits. Any-hit rate of the full collection: about 3.5%.
MEKK2 mut-MEK5 = signal of MEK5 binding to mutant human MEKK2 PB1 domain; bead flow cytometry, Alexa488-MEK5 binding to MEKK2 mutant; percent response, % at 10 µM; hit rate 0.35% among 290,000; in the data active = percent response above about 24%, passing the limit was not always enough
MEKK3 PB1 HTS = MEKK3-MEK5 PB1 interaction, increase or decrease. bead-based flow cytometry, Alexa488-MEK5 binding to MEKK3; actives lie on both sides; 0 = blocked by unlabeled MEK5, 100 = vehicle. binding response (% of control), % at 10 µM. hit rate 1.4% among 290,000. AID 1529;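 active = binding response more than 3 SD above or below the average of its plate-row segment, actives on both sides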;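 note: Alexa488 bead fluorescence after subtracting the streptavidin-only scavenger bead signal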
WT yeast gro inh = growth inhibition of WT yeast, mitochondrial fusion screen. mitochondrial fusion phenotypic screen, WT strain. inhibition, % at 10 µM. hit rate 2.1% among 190,000. AID 1362; in the data active = inhibition above about 58%; tested in S. cerevisiae
ABCB1 block = blocks JC-1 efflux by human ABCB1 transporter. hit rate 0.067% among 190,000. CCRF-Adr cells, flow cytometry. P08183. inhibition, % at 6.6 µM; in the data active = inhibition above about 40%;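 note: higher value means more JC-1 retained so stronger ABCB1 efflux block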
MEKK2wt PB1 HTS = raises or lowers MEK5 binding to wildtype human MEKK2 PB1 domain | Q9Y2U5 | bead flow cytometry, Alexa488-MEK5 binding to MEKK2 WT; actives lie on both sides | binding response (% of control), % at 10 µM | hit rate 1.1% among 290,000; in the data active = binding response below about 67% or above about 130%
ABCG2 block = blocks JC-1 efflux by human ABCG2 transporter; inhibition, % at 6.6 µM; IgMXP3 cells, flow cytometry; AID 1325; Q9UNQ0; hit rate 0.1% among 190,000;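 active = inhibition above 80%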
Target sequence (Q9UNQ0 whole entry, looked up): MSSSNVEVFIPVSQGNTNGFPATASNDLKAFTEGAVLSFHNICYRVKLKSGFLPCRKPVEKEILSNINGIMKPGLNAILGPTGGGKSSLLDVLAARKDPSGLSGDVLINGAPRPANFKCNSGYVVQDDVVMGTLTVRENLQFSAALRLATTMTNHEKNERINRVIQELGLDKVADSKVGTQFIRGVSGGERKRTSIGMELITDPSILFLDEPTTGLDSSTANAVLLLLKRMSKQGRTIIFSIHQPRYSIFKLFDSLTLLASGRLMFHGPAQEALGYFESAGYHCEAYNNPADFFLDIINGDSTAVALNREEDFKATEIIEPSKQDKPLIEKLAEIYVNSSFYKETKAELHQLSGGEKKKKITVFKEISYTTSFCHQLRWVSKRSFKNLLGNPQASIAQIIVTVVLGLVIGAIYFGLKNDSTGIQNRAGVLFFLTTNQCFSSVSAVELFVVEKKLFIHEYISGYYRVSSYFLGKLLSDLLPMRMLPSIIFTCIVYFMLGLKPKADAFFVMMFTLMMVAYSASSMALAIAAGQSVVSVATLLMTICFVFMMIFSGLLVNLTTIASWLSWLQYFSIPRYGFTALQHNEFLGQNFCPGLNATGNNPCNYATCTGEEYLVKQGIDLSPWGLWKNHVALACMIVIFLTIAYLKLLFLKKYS
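System: two drug-resistant human cell lines, ABCG2 and ABCB1; controls: nicardipine high and DMSO low controls; times: 10 min exposure at 25 °C with rotation, no wash; detection: flow cytometry of retained JC-1 fluorescence; read-out basis: percent efflux inhibition, scaled nicardipine 100% to DMSO 0%; doses: one concentration, 6.6 µM final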
MEKK2wt confirm = raises or lowers MEK5 binding to wildtype human MEKK2, retest. shares compounds with MEKK3 PB1 HTS. bead flow cytometry, Alexa488-MEK5 binding to MEKK2 WT; actives lie on both sides. binding response (% of control), % at 10 µM. hit rate 2.4% among 5,900; in the data active = binding response below about 16% or above about 210%; inactive = in between
MEKK2mut confirm = signal of MEK5 binding to mutant human MEKK2, retest | percent response, % at 10 µM | AID 1893 | shares compounds with MEKK3 PB1 HTS | bead flow cytometry, Alexa488-MEK5 binding to MEKK2 mutant | hit rate 2% among 5,900; in the data active = percent response mostly above about 71%, no sharp cut-off; inactive = mostly below about 38%;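 note: higher means compound restores mutant binding toward wildtype level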
MEKK3 confirm = confirmation of inhibitors of MEK5 binding to human MEKK3 | shares compounds with MEKK3 PB1 HTS | bead flow cytometry, Alexa488-MEK5 binding to MEKK3; stronger effect = lower value | binding response (% of control), % at 10 µM | hit rate 1.8% among 5,900 | AID 1894;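 active = binding response below 72% of control, or above a set upper limit, though filed actives all read lower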
A number is an active result; – = inactive; · = not tested or not shown; [ ] = dose if it differs, or a comment.

SMILES | MEKK2 mut-MEK5 | MEKK3 PB1 HTS | WT yeast gro inh | ABCB1 block | MEKK2wt PB1 HTS | ABCG2 block | MEKK2wt confirm | MEKK2mut confirm | MEKK3 confirm
CCCCn1cc(SCC(=O)O)c2ccccc21 | – | -1.0[inhibitor] | – | – | -1.0[inhibitor] | – | – | – | –
Cc1ccc(S(=O)(=O)N(CC(=O)N/N=C/c2ccco2)c2cc(Cl)cc(Cl)c2)cc1 | – | 128 | – | – | – | – | – | – | –
Cc1nc2ccccc2c(=O)n1N(c1ccccc1)c1ccccc1 | – | – | – | – | – | – | · | · | ·
O=C(/C=C/c1c(F)cccc1Cl)N1CCc2ccccc2C1 | – | – | · | · | – | · | · | · | ·
CNC[C@H](NC[C@@H](NCCCc1ccccc1)c1ccccc1)[C@H](C)O | – | – | · | · | – | · | · | · | ·
Cc1ccc(-c2nc(NCCN3CCOCC3)c3ccccc3n2)cc1 | – | 72[inhibitor] | – | – | – | – | – | – | –
CCn1nc(C)c(NC(=O)CC23CC4CC(CC(C4)C2)C3)c1C | – | – | – | – | – | – | · | · | ·
CC1Nc2ccccc2C(=O)N1NS(=O)(=O)c1ccccc1 (stereo not drawn) | – | – | – | – | – | – | · | · | ·
COc1cccc(C2NC(=S)NC3=C2CCc2ccccc23)c1 (stereo not drawn) | – | – | – | – | – | – | · | · | ·
COc1ccc2c(c1)c(C(=O)N/N=C/c1ccc(Cl)cc1)c(C)n2C | – | – | · | · | – | · | · | · | ·
CCOC(=O)C(NC(=O)c1ccccc1Cl)(Nc1ccc(C(F)(F)F)cc1)C(F)(F)F (stereo not drawn) | – | 151 | – | – | – | – | – | – | –
O=C(NCCCN1CCN(CCCNC(=O)c2cc([N+](=O)[O-])ccc2Cl)CC1)c1cc([N+](=O)[O-])ccc1Cl | – | – | – | – | 206.0 | – | – | 79.0 | –
Cc1cccnc1NC(=S)Nc1ccc(F)cc1F | – | – | – | – | – | – | · | · | ·
COc1ccc(C)cc1S(=O)(=O)N1CCCCCC1 | – | 129.0 | · | · | – | · | – | – | –
O=C(Nc1nc2ccccc2[nH]1)c1cccc(F)c1 | – | – | · | · | – | · | · | · | ·
CCOC(=O)c1c(NC(=O)CCS(=O)(=O)c2ccccc2)sc2c1CC(C)(C)NC2(C)C | – | – | · | · | – | · | · | · | ·
COc1ccc(NS(=O)(=O)c2ccc(O)c(NC(=O)c3cc4c(C)nn(-c5ccc(F)cc5)c4s3)c2)cc1 | – | – | – | – | – | – | · | · | ·
CN(C)CCCN(C(=O)C1COc2ccccc2O1)c1nc2ccc(F)cc2s1 (stereo not drawn) | – | – | – | – | – | – | · | · | ·
CS(=O)(=O)N1N=C(c2ccccc2)CC1c1ccc2c(c1)OCO2 (stereo not drawn) | · | 20.0[inhibitor] | – | – | · | – | – | – | 68.0
Cc1ccc(C)c(-c2ccc(=O)n(Cc3ccc(F)cc3Cl)n2)c1 | 34 | 128 | · | · | – | · | – | – | –
Nc1nonc1C(=O)NCCNC(=O)c1cccc(Cl)c1 | – | – | · | · | – | · | · | · | ·
COC(=O)c1ccc(C(=O)OC)c(NC(=O)CN2CCCCC2)c1 | – | – | – | – | – | – | · | · | ·
CCN(CC(=O)Nc1ccccc1-c1ccccc1)Cc1nc2ccccc2c(=O)[nH]1 | – | 64[inhibitor] | – | – | – | – | – | – | –
Cc1ccc(CNCC(=O)Nc2ccc(C)cc2Br)cc1 | – | – | – | – | – | – | · | · | ·
Cc1cc(C)cc(C(=O)NC(CC(N)=O)c2ccc(NCCN3CCCC3)c([N+](=O)[O-])c2)c1 (stereo not drawn) | – | – | · | · | – | · | · | · | ·
SMILES | MEKK2 mut-MEK5 | MEKK3 PB1 HTS | WT yeast gro inh | ABCB1 block | MEKK2wt PB1 HTS | ABCG2 block | MEKK2wt confirm | MEKK2mut confirm | MEKK3 confirm
N#C/C(=C\c1ccccc1[N+](=O)[O-])C(=O)NCc1ccccc1 | – | – | · | · | – | · | · | · | ·
Cc1cc(=O)[nH]c(N/N=C/C2=C(N3CCOCC3)C(=C\c3ccc(Cl)cc3)/CC2)n1 | – | 135.0 | – | – | – | – | – | – | –
O=C1c2ccccc2-c2onc3ccc(NCc4ccco4)c1c23 | – | 52[inhibitor] | 66 | – | 53[inhibitor] | – | – | – | 59
Cc1ccc(C#CC[N+]2(CC#Cc3ccc(C)cc3)CCCCC2)cc1 | – | – | – | – | – | – | · | · | ·
CC1CCc2c(sc3nc(CSc4ncn[nH]4)[nH]c(=O)c23)C1 (stereo not drawn) | – | – | – | – | – | – | · | · | ·
COc1ccc(-c2nn(-c3ccccc3)cc2/C=N/O)cc1OC | – | – | · | · | – | · | · | · | ·
COc1ccccc1NS(=O)(=O)c1cccc(NC(=O)Nc2ccccc2)c1 | – | – | – | – | – | – | · | · | ·
CC(C)(Cc1ccc(O)cc1)NC(=O)CC(=O)N=Nc1c(O)[nH]c2ccc(Br)cc12 | – | 21[inhibitor] | – | – | – | – | – | – | –
CN(C)CCN(C(=O)c1ccc(S(=O)(=O)N2CCc3ccccc32)cc1)c1nc2ccc(F)cc2s1 | – | – | · | · | – | · | · | · | ·
Cc1ccccc1C(=O)NC(=S)Nc1ccc2[nH]c(=O)[nH]c2c1 | – | 135 | – | – | – | – | – | – | –
Cc1ccccc1-n1c(O)c(/C=N/N2CCCCC2c2cccnc2)c(=O)[nH]c1=O (stereo not drawn) | – | 173.0 | – | – | – | – | – | – | –
CCC(=O)N1CCc2cc(Br)cc(S(=O)(=O)NCCN3CCCCC3CC)c21 (stereo not drawn) | – | 57[inhibitor] | – | – | – | – | – | – | –
COc1ccc(CNC(=O)CN2C(=O)COc3ccc(S(=O)(=O)N4CCCCC4)cc32)cc1 | – | – | · | · | – | · | · | · | ·
Clc1ccccc1CNCC1CCCO1 (stereo not drawn) | 27 | – | · | · | – | · | – | – | –
Cc1ccc(NC(=S)NN(C)c2cc(C)nc(C)n2)cc1 | – | 129 | – | – | – | – | – | – | –
CCC(C)c1ccc(OCc2ccc(C(=O)O)o2)cc1 (stereo not drawn) | – | – | · | · | – | · | · | · | ·
CCC(C)NC(=O)C1CCN(S(=O)(=O)N2CCCC2)CC1 (stereo not drawn) | – | 1.0[inhibitor] | – | – | -3.0[inhibitor] | – | – | – | –
Cc1ccc(C2=NN(S(=O)(=O)c3ccccc3)C(c3ccccc3O)C2)cc1 (stereo not drawn) | 161 | 14[inhibitor] | 84 | – | · | – | – | – | –
CCn1c(SCC(N)=O)nc2cc(S(=O)(=O)N3CCOCC3)ccc21 | – | – | – | – | – | – | · | · | ·

Screens: PubChem, several laboratories
